# Results as given in ChEMBL document CHEMBL4689842, “EUbOPEN Chemogenomics Library wave 1” (2021).
# Test system: HEK-293T
# Assay: Multiplex assay against HEK293T;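 as to Population Tubulin-Different-Phenotype (%): share of the cells with healthy nuclei that show this phenotype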
# Assay type: toxicity, cell-based
# Conditions: human
# Method in brief: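 Cells stained live at seeding with Hoechst33342, BioTracker Green Microtubule Cytoskeleton Dye, MitoTracker Red and Annexin V Alexa Fluor 680 were imaged on a CQ1 microscope at 37°C and 5% CO2 after compound addition. Their classification by CellPathfinder machine-learning gating ran from Hoechst high-intensity objects versus normal cells, to healthy, pyknosed or fragmented nuclei among normal cells, to mitotic or apoptotic among pyknosed cells. Tubulin, mitochondrial-mass and membrane-permeability phenotypes are per cents of healthy-nucleus cells.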
# [1] = 12 h, 1 µM, compound concentration 1 uM, replicate 1
# [2] = 12 h, 1 µM, compound concentration 1 uM, replicate 2
# [3] = 12 h, 10 µM, compound concentration 10 uM, replicate 1
# [4] = 12 h, 10 µM, compound concentration 10 uM, replicate 2
# [5] = 24 h, 1 µM, compound concentration 1 uM, replicate 1
# [6] = 24 h, 1 µM, compound concentration 1 uM, replicate 2
# [7] = 24 h, 10 µM, compound concentration 10 uM, replicate 1
# [8] = 24 h, 10 µM, compound concentration 10 uM, replicate 2
# [9] = 48 h, 1 µM, compound concentration 1 uM, replicate 1
# [10] = 48 h, 1 µM, compound concentration 1 uM, replicate 2
# [11] = 48 h, 10 µM, compound concentration 10 uM, replicate 1
# [12] = 48 h, 10 µM, compound concentration 10 uM, replicate 2
structure (smiles),measurement,setting,value
CCCCN(CC)c1nc(C)nc2c1c(C)cn2-c1c(C)cc(C)cc1C.Cl,Population Apoptotic (%),[1],49%
same,Population Fragmented Nuclei (%),[1],15%
same,Population Healthy Nuclei (%),[1],45%
same,Population Hoechst High Intensity Objects (%),[1],16%
same,Population Membrane Permeable-Phenotype (%),[1],5%
same,Population Mitochondria Different-Phenotype (%),[1],79%
same,Population Mitotic Cells (%),[1],50%
same,Population Normal (%),[1],83%
same,Population Pyknosed Nuclei (%),[1],39%
same,Population Tubulin-Different-Phenotype (%),[1],32%
same,Total Cell Count,[1],241
same,Population Apoptotic (%),[2],11%
same,Population Fragmented Nuclei (%),[2],5%
same,Population Healthy Nuclei (%),[2],43%
same,Population Hoechst High Intensity Objects (%),[2],1%
same,Population Membrane Permeable-Phenotype (%),[2],6%
same,Population Mitochondria Different-Phenotype (%),[2],11%
same,Population Mitotic Cells (%),[2],88%
same,Population Normal (%),[2],98%
same,Population Pyknosed Nuclei (%),[2],51%
same,Population Tubulin-Different-Phenotype (%),[2],17%
same,Total Cell Count,[2],240
same,Population Apoptotic (%),[3],59%
same,Population Fragmented Nuclei (%),[3],13%
same,Population Hoechst High Intensity Objects (%),[3],8%
same,Population Membrane Permeable-Phenotype (%),[3],1%
same,Population Mitochondria Different-Phenotype (%),[3],95%
same,Population Mitotic Cells (%),[3],40%
same,Population Normal (%),[3],91%
same,Population Pyknosed Nuclei (%),[3],49%
same,Population Tubulin-Different-Phenotype (%),[3],75%
same,Total Cell Count,[3],236
same,Population Apoptotic (%),[4],27%
same,Population Fragmented Nuclei (%),[4],7%
same,Population Healthy Nuclei (%),[4],37%
same,Population Hoechst High Intensity Objects (%),[4],7%
same,Population Membrane Permeable-Phenotype (%),[4],6%
same,Population Mitochondria Different-Phenotype (%),[4],68%
same,Population Mitotic Cells (%),[4],72%
same,Population Normal (%),[4],92%
same,Population Pyknosed Nuclei (%),[4],54%
same,Population Tubulin-Different-Phenotype (%),[4],60%
same,Total Cell Count,[4],211
same,Population Apoptotic (%),[5],48%
same,Population Fragmented Nuclei (%),[5],16%
same,Population Healthy Nuclei (%),[5],41%
same,Population Hoechst High Intensity Objects (%),[5],13%
same,Population Membrane Permeable-Phenotype (%),[5],4%
same,Population Mitochondria Different-Phenotype (%),[5],61%
same,Population Mitotic Cells (%),[5],51%
same,Population Normal (%),[5],86%
same,Population Pyknosed Nuclei (%),[5],42%
same,Population Tubulin-Different-Phenotype (%),[5],36%
same,Total Cell Count,[5],247
same,Population Apoptotic (%),[6],15%
same,Population Fragmented Nuclei (%),[6],4%
same,Population Healthy Nuclei (%),[6],61%
same,Population Hoechst High Intensity Objects (%),[6],1%
same,Population Membrane Permeable-Phenotype (%),[6],9%
same,Population Mitochondria Different-Phenotype (%),[6],13%
same,Population Mitotic Cells (%),[6],84%
same,Population Normal (%),[6],98%
same,Population Pyknosed Nuclei (%),[6],33%
same,Population Tubulin-Different-Phenotype (%),[6],21%
same,Total Cell Count,[6],308
same,Population Apoptotic (%),[7],64%
same,Population Fragmented Nuclei (%),[7],10%
same,Population Hoechst High Intensity Objects (%),[7],9%
same,Population Membrane Permeable-Phenotype (%),[7],1%
same,Population Mitochondria Different-Phenotype (%),[7],95%
same,Population Mitotic Cells (%),[7],35%
same,Population Normal (%),[7],90%
same,Population Pyknosed Nuclei (%),[7],37%
same,Population Tubulin-Different-Phenotype (%),[7],89%
same,Population Apoptotic (%),[8],29%
same,Population Fragmented Nuclei (%),[8],4%
same,Population Healthy Nuclei (%),[8],51%
same,Population Hoechst High Intensity Objects (%),[8],6%
same,Population Membrane Permeable-Phenotype (%),[8],4%
same,Population Mitochondria Different-Phenotype (%),[8],73%
same,Population Mitotic Cells (%),[8],70%
same,Population Normal (%),[8],93%
same,Population Pyknosed Nuclei (%),[8],44%
same,Population Tubulin-Different-Phenotype (%),[8],81%
same,Total Cell Count,[8],231
same,Population Apoptotic (%),[9],43%
same,Population Fragmented Nuclei (%),[9],20%
same,Population Healthy Nuclei (%),[9],46%
same,Population Hoechst High Intensity Objects (%),[9],12%
same,Population Membrane Permeable-Phenotype (%),[9],2%
same,Population Mitochondria Different-Phenotype (%),[9],26%
same,Population Mitotic Cells (%),[9],56%
same,Population Normal (%),[9],87%
same,Population Pyknosed Nuclei (%),[9],32%
same,Population Tubulin-Different-Phenotype (%),[9],22%
same,Total Cell Count,[9],315
same,Population Apoptotic (%),[10],15%
same,Population Fragmented Nuclei (%),[10],7%
same,Population Healthy Nuclei (%),[10],82%
same,Population Hoechst High Intensity Objects (%),[10],3%
same,Population Membrane Permeable-Phenotype (%),[10],4%
same,Population Mitochondria Different-Phenotype (%),[10],8%
same,Population Mitotic Cells (%),[10],84%
same,Population Normal (%),[10],96%
same,Population Pyknosed Nuclei (%),[10],10%
same,Population Tubulin-Different-Phenotype (%),[10],17%
same,Total Cell Count,[10],539
same,Population Apoptotic (%),[11],49%
same,Population Fragmented Nuclei (%),[11],13%
same,Population Healthy Nuclei (%),[11],67%
same,Population Hoechst High Intensity Objects (%),[11],9%
same,Population Membrane Permeable-Phenotype (%),[11],3%
same,Population Mitochondria Different-Phenotype (%),[11],74%
same,Population Mitotic Cells (%),[11],50%
same,Population Normal (%),[11],90%
same,Population Pyknosed Nuclei (%),[11],19%
same,Population Tubulin-Different-Phenotype (%),[11],70%
same,Total Cell Count,[11],365
same,Population Apoptotic (%),[12],36%
same,Population Fragmented Nuclei (%),[12],7%
same,Population Healthy Nuclei (%),[12],74%
same,Population Hoechst High Intensity Objects (%),[12],2%
same,Population Membrane Permeable-Phenotype (%),[12],0%
same,Population Mitochondria Different-Phenotype (%),[12],54%
same,Population Mitotic Cells (%),[12],63%
same,Population Normal (%),[12],97%
same,Population Pyknosed Nuclei (%),[12],18%
same,Population Tubulin-Different-Phenotype (%),[12],67%
same,Total Cell Count,[12],337
